Assays:
[1] = Tmax in Sprague-Dawley rat at 3 mg/kg, po by LC-MS/MS analysis; assay type: ADME, organism-based; settings: in vivo
Outline: (§1)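 Oral/nasogastric dosing at 3 mpk in 1.0% CMC/0.25% PS80/0.05% antifoam in purified water. Plasma samples collected and analyzed by LC-MS/MS; parameters reported as mean ± SD, N=2-3.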

Mus musculus [2] = test: Antidyslipidemic activity in western-diet fed mouse expressing LDL-receptor (-/-) assessed as decrease in triglyceride level at 3 mg/kg qd for a week administered via gavage […]; assay type: functional; settings: po
Outline: (§2)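 Male LDLR null mice, six per group, were gavaged once daily for one week with compound (in situ sodium salt) or vehicle (5% Solutol, 5% EtOH, 1% wt/v CMC) at 5 mL/kg. On day 7 they were bled by cardiac puncture under CO2 anaesthesia. Serum cholesterol and triglycerides were measured enzymatically on a clinical chemistry analyser (mean ± SD, n=6). ED50 was obtained by nonlinear regression.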

Rattus norvegicus [3] = test: Antidyslipidemic activity in ZDF rat assessed as VLDL level at 10 mg/kg for 9 days by FPLC analysis (reference value: 35 mg/dL); assay type: functional, Zucker
[4] = Tmax in beagle dog at 3 mg/kg, po by LC-MS/MS analysis; assay type: ADME, organism-based, Canis lupus familiaris; settings: in vivo; outline: as §1
[5] = Tmax in cynomolgus monkey at 3 mg/kg, po by LC-MS/MS analysis; assay type: ADME, organism-based, Macaca fascicularis; settings: in vivo; outline: as §1
Rattus norvegicus [6] = test: Antidyslipidemic activity in ZDF rat assessed as LDL/IgHDL level at 30 mg/kg for 9 days by FPLC analysis (reference value: 17.8 mg/dL); assay type: functional, Zucker
Progesterone receptor = biological target: T1, Progesterone receptor (Homo sapiens, UniProt P06401); test: Agonist activity at progesterone receptor (unknown origin) expressed in HEK293 cells assessed as transcriptional activation; assay type: cell-based
T1 sequence (P06401 whole entry): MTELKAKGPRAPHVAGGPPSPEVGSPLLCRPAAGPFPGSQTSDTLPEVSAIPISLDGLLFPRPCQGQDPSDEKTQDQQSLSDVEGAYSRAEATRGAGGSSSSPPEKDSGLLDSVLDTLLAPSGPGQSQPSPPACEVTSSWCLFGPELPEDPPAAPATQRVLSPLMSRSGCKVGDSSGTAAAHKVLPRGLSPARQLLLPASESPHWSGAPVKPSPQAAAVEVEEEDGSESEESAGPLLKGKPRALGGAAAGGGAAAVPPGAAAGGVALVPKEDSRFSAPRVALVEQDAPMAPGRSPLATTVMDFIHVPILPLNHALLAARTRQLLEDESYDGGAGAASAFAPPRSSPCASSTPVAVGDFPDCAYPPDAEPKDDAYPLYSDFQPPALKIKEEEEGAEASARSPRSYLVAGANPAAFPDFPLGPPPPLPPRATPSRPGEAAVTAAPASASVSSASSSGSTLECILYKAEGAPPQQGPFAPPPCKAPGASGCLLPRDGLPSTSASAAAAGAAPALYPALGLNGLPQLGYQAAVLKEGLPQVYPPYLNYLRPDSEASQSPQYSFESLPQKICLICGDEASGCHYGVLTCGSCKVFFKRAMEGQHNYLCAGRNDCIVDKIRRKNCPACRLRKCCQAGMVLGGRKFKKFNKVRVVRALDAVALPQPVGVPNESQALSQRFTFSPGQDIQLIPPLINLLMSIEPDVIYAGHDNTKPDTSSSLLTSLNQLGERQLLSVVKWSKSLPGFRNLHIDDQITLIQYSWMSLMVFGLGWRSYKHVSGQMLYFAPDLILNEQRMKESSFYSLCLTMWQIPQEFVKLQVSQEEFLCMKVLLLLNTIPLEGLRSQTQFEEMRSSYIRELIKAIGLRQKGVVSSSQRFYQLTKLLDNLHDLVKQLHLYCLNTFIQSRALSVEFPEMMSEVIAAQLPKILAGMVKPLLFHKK

Rattus norvegicus [7] = test: Antidyslipidemic activity in ZDF rat assessed as VLDL level at 3 mg/kg for 9 days by FPLC analysis (reference value: 35 mg/dL); assay type: functional, Zucker
Glucocorticoid receptor = biological target: T2, Glucocorticoid receptor (Homo sapiens, UniProt P04150); test: Agonist activity at glucocorticoid receptor (unknown origin) expressed in HEK293 cells assessed as transcriptional activation; assay type: cell-based
T2 sequence (P04150 whole entry): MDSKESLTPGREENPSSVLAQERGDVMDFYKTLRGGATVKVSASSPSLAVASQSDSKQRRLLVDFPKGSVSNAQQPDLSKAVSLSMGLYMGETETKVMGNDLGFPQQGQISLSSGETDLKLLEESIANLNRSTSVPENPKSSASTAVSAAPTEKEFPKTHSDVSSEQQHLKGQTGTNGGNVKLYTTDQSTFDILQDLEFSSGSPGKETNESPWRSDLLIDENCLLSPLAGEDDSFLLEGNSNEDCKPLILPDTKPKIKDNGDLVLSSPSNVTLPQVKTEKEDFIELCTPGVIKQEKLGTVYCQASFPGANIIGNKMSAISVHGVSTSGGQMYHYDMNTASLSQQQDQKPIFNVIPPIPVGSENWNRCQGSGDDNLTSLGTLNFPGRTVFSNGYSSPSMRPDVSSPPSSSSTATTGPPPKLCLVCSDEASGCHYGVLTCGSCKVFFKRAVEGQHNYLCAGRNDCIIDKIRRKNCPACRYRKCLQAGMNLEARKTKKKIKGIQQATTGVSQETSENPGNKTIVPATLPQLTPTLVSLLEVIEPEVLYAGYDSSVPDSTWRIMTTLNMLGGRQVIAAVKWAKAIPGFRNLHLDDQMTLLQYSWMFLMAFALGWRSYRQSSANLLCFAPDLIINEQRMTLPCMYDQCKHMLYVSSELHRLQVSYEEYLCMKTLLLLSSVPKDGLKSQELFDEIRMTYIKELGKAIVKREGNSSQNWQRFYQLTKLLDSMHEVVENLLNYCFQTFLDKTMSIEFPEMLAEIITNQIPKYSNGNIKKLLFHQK

[8] = Initial plasma concentration in cynomolgus monkey at 0.91 mg/kg, iv by LC-MS/MS analysis; assay type: ADME, organism-based, Macaca fascicularis
Outline: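 Intravenous dose given in 5% Solutol / 5% EtOH in saline (1 mg/kg rat and dog, 0.91 mpk monkey). Plasma samples collected and analyzed by LC-MS/MS; parameters reported as mean ± SD, N=2-3.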

Mus musculus [9] = test: Antidyslipidemic activity in western-diet fed mouse expressing LDL-receptor (-/-) assessed as decrease in very-low density lipoprotein level at 30 mg/kg qd for a week administered via gavage by FPLC analysis; assay type: functional; settings: po
Outline: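 LDLR null male mice, six per group, were dosed by gavage once daily for one week (vehicle 5% Solutol, 5% EtOH, 1% wt/v CMC; 5 mL/kg). Serum was collected by cardiac puncture on day 7 under CO2 anaesthesia. Pooled serum from each treatment group was fractionated by FPLC to quantify VLDL and LDL.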

[10] = Fraction unbound in human plasma; assay type: ADME, cell-free
Rattus norvegicus [11] = test: Antidyslipidemic activity in ZDF rat assessed as HDL level at 30 mg/kg for 9 days by FPLC analysis (reference value: 48.3 mg/dL); assay type: functional, Zucker
Mus musculus [12] = test: Antidyslipidemic activity in western-diet fed mouse expressing LDL-receptor (-/-) assessed as decrease in total cholesterol level at 1 mg/kg qd for a week administered via gavage […]; assay type: functional; settings: po; outline: as §2

- Tmax [1]: 1.08 h
- Tmax [4]: 45 min
- Tmax [5]: 3.33 h
- EC50 (Progesterone receptor): > 10 µM
- EC50 (Glucocorticoid receptor): > 10 µM
- C0 [8]: 4220 ng/mL
- fraction unbound [10]: 0.032
SMILES: Cn1cc(C(=O)O)c2ccc(N3CCC(OCc4c(-c5c(Cl)cccc5Cl)noc4C4CC4)CC3)cc21 [TERN-101]
- inhibition in vivo at 3 mg/kg (Mus musculus [2]): 46%
- Activity (Rattus norvegicus [3]): 18.2 mg/dL
- Activity (Rattus norvegicus [6]): 18.6 mg/dL
- Activity (Rattus norvegicus [7]): 21.9 mg/dL
- inhibition in vivo at 30 mg/kg (Mus musculus [9]): 98%
- Activity (Rattus norvegicus [11]): 94 mg/dL
- inhibition in vivo at 1 mg/kg (Mus musculus [12]): 37%

— ChEMBL document CHEMBL3745677, “Discovery of 6-(4-{[5-Cyclopropyl-3-(2,6-dichlorophenyl)isoxazol-4-yl]methoxy}piperidin-1-yl)-1-methyl-1H-indole-3-carboxylic Acid: A Novel FXR Agonist for the Treatment of Dyslipidemia” (J Med Chem, 2015)
